In ChEMBL document CHEMBL2157870 (J Med Chem, 2012):
Converted amounts (≈) assume the structure as drawn.

Tests used:
[1] = molecular target: Voltage-gated inwardly rectifying potassium channel KCNH2 (Homo sapiens, UniProt Q12809); assay: Inhibition of human ERG by patch clamp assay
Plasmodium falciparum [2] = assay: Antimalarial activity against Plasmodium falciparum 3D7 after 72 hrs by MSF assay; type: functional, organism-based; conditions: 3D7, 72 h
Plasmodium falciparum [3] = assay: Antimalarial activity against Plasmodium falciparum K1 after 72 hrs by MSF assay; type: functional, organism-based; conditions: K1, 72 h
[4] = molecular target: T1, ATP-sensitive inward rectifier potassium channel 11 (Homo sapiens, UniProt Q14654); assay: Inhibition of Kir6.2 by patch clamp assay
T1 sequence (Q14654 whole entry): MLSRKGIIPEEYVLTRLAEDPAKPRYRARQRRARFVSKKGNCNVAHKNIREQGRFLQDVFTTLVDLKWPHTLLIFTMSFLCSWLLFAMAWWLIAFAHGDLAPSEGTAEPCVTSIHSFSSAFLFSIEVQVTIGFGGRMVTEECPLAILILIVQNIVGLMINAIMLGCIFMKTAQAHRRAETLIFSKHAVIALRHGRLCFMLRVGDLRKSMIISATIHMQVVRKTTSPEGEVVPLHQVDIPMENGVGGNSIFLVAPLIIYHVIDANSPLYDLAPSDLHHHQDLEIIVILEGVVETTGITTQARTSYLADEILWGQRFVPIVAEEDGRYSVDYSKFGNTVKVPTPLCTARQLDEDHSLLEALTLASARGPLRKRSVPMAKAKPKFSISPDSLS

[5] = Permeability of the compound at 10 uM at pH 7.4 by PAMPA; type: ADME; conditions: pH 7.4, 10 µM
Outline: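 PAMPA: diluted compound in system solution buffer at pH 7.4 was placed in the donor well over a GIT-lipid-painted membrane, with acceptor solution buffer in the acceptor well. The sandwich was stirred for 30 min with the aqueous boundary layer set to 40 μm. Triplicate.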

[6] = Solubility of the compound in PBS at 10 mM after 18 hrs by UV spectroscopic analysis; type: physicochemical
[7] = Intrinsic clearance in human liver microsomes at 2 mM; type: ADME, Microsome; conditions: read-out: CLH
Mus musculus [8] = assay: Cmax in CD1 mouse at 20 mg/kg, po; type: ADME, organism-based; parameters: dose 20 mg/kg, route oral; conditions: in vivo
Outline: (§1)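 Female CD-1 mice, 8 weeks old, were given a single oral gavage dose as a suspension in 0.5% methylcellulose in sterile water. Blood was taken from three mice per time point (5 min–24 hr) into K3EDTA and processed to plasma. After acetonitrile protein precipitation, samples were analysed by LC-MS/MS with a warfarin internal standard. Noncompartmental analysis used linear-up/log-down trapezoidal AUC and at least three non-zero concentrations after Tmax.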

Mus musculus [9] = assay: Cmax in CD1 mouse at 200 mg/kg, po; type: ADME, organism-based; parameters: dose 200 mg/kg, route oral; conditions: in vivo; outline: as §1
Mus musculus [10] = assay: Tmax in CD1 mouse at 20 mg/kg, po; type: ADME, organism-based; parameters: dose 20 mg/kg, route oral; conditions: in vivo; outline: as §1
Mus musculus [11] = assay: Tmax in CD1 mouse at 200 mg/kg, po; type: ADME, organism-based; parameters: dose 200 mg/kg, route oral; conditions: in vivo; outline: as §1
Mus musculus [12] = assay: AUC (0 to infinity) in CD1 mouse at 200 mg/kg, po; type: ADME, organism-based, Plasma; parameters: time infinity, dose 200 mg/kg, route oral; conditions: in vivo; outline: as §1
[13] = Apparent volume of distribution during terminal phase in CD1 mouse at 200 mg/kg, po; type: ADME, organism-based; parameters: dose 200 mg/kg, route oral; conditions: in vivo, read-out: Vz/F; outline: as §1
HEK293 = assay: Cytotoxicity against human HEK293 cells at 25 uM after 72 hrs by celltiter-glo assay; type: cell-based; conditions: hek293, 72 h
HepG2 = assay: Cytotoxicity against human HepG2 cells at 25 uM after 72 hrs by celltiter-glo assay; type: cell-based; conditions: hepg2, 72 h
Raji = assay: Cytotoxicity against human Raji cells at 25 uM after 72 hrs by celltiter-glo assay; type: cell-based
BJ = assay: Cytotoxicity against human BJ cells at 25 uM after 72 hrs by celltiter-glo assay; type: cell-based
CYP2D6 [14] = molecular target: T2, CYP2D6 (Homo sapiens, UniProt P10635); assay: Inhibition of CYP2D6 in human liver microsomes at 1 uM after 20 mins by LC-MS/MS analysis relative to control; values are per cent of control
T2 sequence (P10635 whole entry): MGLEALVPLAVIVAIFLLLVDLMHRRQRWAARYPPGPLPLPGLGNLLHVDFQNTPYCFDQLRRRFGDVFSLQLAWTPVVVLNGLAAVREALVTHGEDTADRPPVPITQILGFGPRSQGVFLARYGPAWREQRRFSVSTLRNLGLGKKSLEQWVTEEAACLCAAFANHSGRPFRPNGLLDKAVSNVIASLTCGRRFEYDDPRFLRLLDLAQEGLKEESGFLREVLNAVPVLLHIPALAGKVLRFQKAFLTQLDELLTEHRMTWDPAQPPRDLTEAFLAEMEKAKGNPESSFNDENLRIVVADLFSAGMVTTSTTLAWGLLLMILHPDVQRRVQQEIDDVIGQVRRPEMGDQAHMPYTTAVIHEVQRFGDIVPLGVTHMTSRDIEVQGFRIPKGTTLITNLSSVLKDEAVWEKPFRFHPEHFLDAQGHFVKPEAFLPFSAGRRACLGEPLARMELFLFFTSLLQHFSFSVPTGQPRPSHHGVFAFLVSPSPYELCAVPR

CYP2D6 [15] = molecular target: T2, CYP2D6; assay: Inhibition of CYP2D6 in human liver microsomes at 10 uM after 20 mins by LC-MS/MS analysis relative to control; values are per cent of control
Mus musculus [16] = assay: AUC (0 to infinity) in CD1 mouse at 20 mg/kg, po; type: ADME, organism-based, Plasma; parameters: time infinity, dose 20 mg/kg, route oral; conditions: in vivo; outline: as §1
[17] = (§2) Apparent volume of distribution during terminal phase in CD1 mouse at 20 mg/kg, po; type: ADME, organism-based; parameters: dose 20 mg/kg, route oral; conditions: CD1, mouse, in vivo, read-out: Vz/F; outline: as §1
Mus musculus [18] = assay: Cmax in CD1 mouse at 500 mg/kg, po; type: ADME, organism-based; parameters: dose 500 mg/kg, route oral; conditions: in vivo; outline: as §1
Mus musculus [19] = assay: Tmax in CD1 mouse at 500 mg/kg, po; type: ADME, organism-based; parameters: dose 500 mg/kg, route oral; conditions: in vivo; outline: as §1
Mus musculus [20] = assay: AUC (0 to infinity) in CD1 mouse at 500 mg/kg, po; type: ADME, organism-based, Plasma; parameters: time infinity, dose 500 mg/kg, route oral; conditions: in vivo; outline: as §1
Mus musculus [21] = assay: (§3) Apparent volume of distribution during terminal phase in CD1 mouse at 500 mg/kg, po; type: ADME, organism-based; parameters: dose 500 mg/kg, route oral; conditions: mouse, in vivo; outline: as §1
[22] = Intrinsic clearance in […] mouse liver microsomes at 2 mM; type: ADME, Microsome; conditions: read-out: CLH
Plasmodium berghei [23] = assay: Antimalarial activity against Plasmodium berghei NK-65 infected in ICR mouse assessed as parasitemia level at 100 mg/kg, po administered day 3, 4 and 5 post infection measured on day 6 by Geimsa staining; type: functional
Outline: (§4)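 Female Swiss outbred ICR mice, 15–20 g, given 1 X 10^6 P. berghei NK-65 infected red cells from donor mice in plasma at day 0 (modified Thompson's test). Patent infection confirmed by tail blood smear on day 3. Oral single daily doses in 0.5% HEC on days 3, 4, 5. Vehicle controls. Survival recorded daily to day 30. Parasitemia from Giemsa thin films on days 3, 6, 13, 20, 27, counting ≥1000 cells.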

Mus musculus [24] = assay: as §2; type: ADME, organism-based; parameters: dose 20 mg/kg, route oral; conditions: mouse, in vivo; outline: as §1
[25] = as §3; type: ADME, organism-based; parameters: dose 500 mg/kg, route oral; conditions: CD1, mouse, in vivo, read-out: Vz/F; outline: as §1
Plasmodium berghei [26] = assay: Antimalarial activity against Plasmodium berghei NK-65 infected in ICR mouse assessed as parasitemia level at 200 mg/kg, po administered day 3, 4 and 5 post infection measured on day 6 by Geimsa staining; type: functional; outline: as §4
Plasmodium berghei [27] = assay: Antimalarial activity against Plasmodium berghei NK-65 infected in ICR mouse assessed as parasitemia level at 200 mg/kg, po administered day 3, 4 and 5 post infection measured on day 13 by Geimsa staining; type: functional; outline: as §4
Plasmodium berghei [28] = assay: Antimalarial activity against Plasmodium berghei NK-65 infected in ICR mouse assessed as parasitemia level at 200 mg/kg, po administered day 3, 4 and 5 post infection measured on day 20 by Geimsa staining; type: functional; outline: as §4
Plasmodium berghei [29] = assay: Antimalarial activity against Plasmodium berghei NK-65 infected in ICR mouse assessed as survival rate at 100 mg/kg, po administered day 3, 4 and 5 post infection; type: functional; outline: as §4

Voltage-gated inwardly rectifying potassium channel KCNH2, sequence (Q12809 whole entry): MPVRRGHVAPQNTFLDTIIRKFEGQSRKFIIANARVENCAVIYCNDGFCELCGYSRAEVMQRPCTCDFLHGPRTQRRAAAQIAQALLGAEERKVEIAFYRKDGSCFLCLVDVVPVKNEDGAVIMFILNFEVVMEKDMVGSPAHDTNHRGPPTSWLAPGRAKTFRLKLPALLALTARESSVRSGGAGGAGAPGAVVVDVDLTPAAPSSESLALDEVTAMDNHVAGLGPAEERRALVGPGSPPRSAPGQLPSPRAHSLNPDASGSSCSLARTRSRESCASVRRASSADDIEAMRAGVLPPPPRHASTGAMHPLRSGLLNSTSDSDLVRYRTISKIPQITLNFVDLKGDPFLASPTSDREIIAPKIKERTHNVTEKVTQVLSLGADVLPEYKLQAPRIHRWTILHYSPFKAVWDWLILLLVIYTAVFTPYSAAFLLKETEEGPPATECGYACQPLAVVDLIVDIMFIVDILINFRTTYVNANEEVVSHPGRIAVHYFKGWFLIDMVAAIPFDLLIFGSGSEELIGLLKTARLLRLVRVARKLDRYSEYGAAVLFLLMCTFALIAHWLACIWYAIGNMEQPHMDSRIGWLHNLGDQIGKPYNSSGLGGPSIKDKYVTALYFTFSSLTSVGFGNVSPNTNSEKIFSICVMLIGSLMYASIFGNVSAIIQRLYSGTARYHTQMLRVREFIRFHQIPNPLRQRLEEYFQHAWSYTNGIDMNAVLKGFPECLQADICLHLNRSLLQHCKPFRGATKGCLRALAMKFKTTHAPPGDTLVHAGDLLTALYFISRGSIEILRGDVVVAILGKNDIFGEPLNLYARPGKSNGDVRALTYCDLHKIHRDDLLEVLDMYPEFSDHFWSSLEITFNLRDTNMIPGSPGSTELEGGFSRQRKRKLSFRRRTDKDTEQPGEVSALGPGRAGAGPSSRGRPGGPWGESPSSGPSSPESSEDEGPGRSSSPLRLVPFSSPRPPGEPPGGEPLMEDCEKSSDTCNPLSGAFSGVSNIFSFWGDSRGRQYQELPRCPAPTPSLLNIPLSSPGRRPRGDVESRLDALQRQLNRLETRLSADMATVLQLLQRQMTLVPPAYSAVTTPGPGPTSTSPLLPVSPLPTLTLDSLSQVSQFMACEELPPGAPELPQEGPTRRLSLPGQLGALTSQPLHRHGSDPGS

Row | SMILES | EC90 (Plasmodium falciparum [2]) [µM] | EC90 (Plasmodium falciparum [3]) [µM] | IC50 [4] [µM] | permeability ([5]; BLD = below limit of detection) | solubility at 18 h, 10000 µM [6] [µM] | Cmax (Mus musculus [8]) [µM] | Cmax (Mus musculus [9]) [µM] | Tmax (Mus musculus [10]) [min] | Tmax (Mus musculus [11]) [min] | AUC (Mus musculus [12]) [µM·h] | Vd/F [13] [L/kg] | Activity (HEK293) | Activity (HepG2) | Activity (Raji) | Activity (BJ) | % activity remaining at 20 min, 1 µM (CYP2D6 [14]) [%] | % activity remaining at 20 min, 10 µM (CYP2D6 [15]) [%] | EC50 (Plasmodium falciparum [2]) [µM] | EC50 (Plasmodium falciparum [3]) [µM] | AUC (Mus musculus [16]) [µM·h] | also measured
1 | Cc1ccc(N2CCN(CC(O)COc3ccccc3C(=O)CCc3ccccc3)CC2)cc1 (configuration not stated) | 1.3 | 0.64 | > 5 | BLD | 2.2 (≈ 1.01 µg/mL) | 0.302 | 0.867 | 480 | 30 | 6.49 | 272 | Non-toxic | Non-toxic | Non-toxic | Non-toxic | 92 | 71 | – | – | – | IC50 [1]: 4.31 µM; CLint scaled [7]: 2.28 L/h/kg
2 | O=C(CCc1ccccc1)c1cc(F)ccc1OCC(O)CN1CCC(c2ccccc2)CC1 (configuration not stated) | 2.2 | 0.42 | – | BLD | 0.2 (≈ 0.0923 µg/mL) | 0.434 | 0.481 | 60 | 60 | 3.75 | 982 | Non-toxic | Non-toxic | Non-toxic | Non-toxic | 73 | 34 | 1.33 | 0.26 | 1.6 | Vd/F [17]: 224 L/kg
3 | O=C(CCc1ccc(F)cc1)c1ccccc1OCC(O)CN1CCN(C(c2ccccc2)c2ccccc2)CC1 (configuration not stated) | 0.45 | 0.21 | – | BLD | 0.6 (≈ 0.332 µg/mL) | 0.0924 | 1.14 | 30 | 60 | 5.67 | 288 | Non-toxic | Non-toxic | Non-toxic | Non-toxic | 83 | 76 | 0.16 | 0.1 | 0.298 | Cmax (Mus musculus [18]): 0.861 µM; Tmax (Mus musculus [19]): 30 min; AUC (Mus musculus [20]): 4.08 µM·h; Vd/F [17]: 370 L/kg; Vz/F (Mus musculus [21]): 1758 L/kg
4 | O=C(CCc1ccccc1)c1cc(F)ccc1OCC(O)CN1CCN(C(c2ccccc2)c2ccccc2)CC1 (configuration not stated) | 0.66 | 0.31 | > 5 | – | 0.2 (≈ 0.111 µg/mL) | 0.0987 | 0.907 | 60 | 60 | 6.17 | 276 | Non-toxic | Non-toxic | Non-toxic | Non-toxic | – | – | – | – | – | permeability [5]: 8 nm/s; CLint scaled [22]: 2.04 L/h/kg
5 | O=C(CCc1ccccc1)c1ccccc1OCC(O)CN1CCC(c2ccccc2)CC1 (configuration not stated) | 0.75 | 0.24 | > 5 | – | 7.3 (≈ 3.24 µg/mL) | 0.0696 | 1.62 | 18 | 30 | 6.8 | 278 | Non-toxic | Non-toxic | Non-toxic | Non-toxic | 78 | 31 | – | – | 0.224 | Activity (Plasmodium berghei [23]): 33.3%; permeability [5]: 4900 nm/s; Cmax (Mus musculus [18]): 1.75 µM; Tmax (Mus musculus [19]): 30 min; AUC (Mus musculus [20]): 15.3 µM·h; Vz/F (Mus musculus [24]): 1093.3 L/kg; Vd/F [25]: 623 L/kg; Activity (Plasmodium berghei [26]): 44.5%; Activity (Plasmodium berghei [27]): 28.4%; Activity (Plasmodium berghei [28]): 50.4%; MST (Plasmodium berghei [29]): 9 days
